pIC50: −log10 of the molar value. The source made the active and inactive calls. The rule behind the calls is not given here. *1 amine or outer side, *2 acyl side, *3 side chain or, on linkers, in order; H or OH if unused. Where a SMILES comes first, the peptide text is derived from it. The star is where a group is joined. NH(CH2)3O(βDGlc) = OC[C@H]1O[C@@H](OCCCN*)[C@H](O)[C@@H](O)[C@@H]1O; Glutaryl = O=C(CCCC(=O)[*:2])[*:1]
Tests used:
[1] = tested on: A549; assay: Inhibition of colony formation in human A549 cells at 4 uM supplemented with fresh medium containing compounds every 7 days for 15 days by crystal violet staining based assay; format: functional, cell-based
Procedure, shortened: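 Cells seeded at 300 per plate in 6-well plates; after 36 h exposed to 4 μM peptide, re-added after 7 days. Incubated 15 days total at 37°C, 5% CO2, then colonies stained with 2% crystal violet and quantified; n=3.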

[2] = tested on: HEK-293T; assay: Cytotoxicity against HEK293T cells at 12.5 uM measured after 2 hrs by LDH release assay; format: cell-based; conditions: human
[3] = tested on: A549; assay: Cytotoxicity against GLUT1 knockout out human A549 cells assessed as reduction in cell viability measured after 24 hrs by CCK8 assay; format: functional, cell-based; conditions: A549, 24 h
Procedure, shortened: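 A549 cells with GLUT1 knocked down by RNAi oligos, about 50% knockdown versus control oligos. Cells treated with a concentration series, read by 24-h serum-free CCK-8 viability, and an IC50 derived from the dose-response curve.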

[4] = Drug uptake in GLUT1 knockout out human A549 cells at 12.5 uM measured after 2 hrs using FITC-labelled compound by fluorescence assay; format: ADME, cell-based; conditions: a549, 2 h
Procedure, shortened: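 FITC-labelled peptide at 12.5 µM for 2 h, given to A549 cells and to A549 GLUT1-RNAi knockdown cells. Total and fluorescent cells counted by automated cell counter; n=3.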

[5] = tested on: A549; assay: Antitumor activity against human A549 cells expressing luciferase gene xenografted in Balb/c nu/nu mouse assessed as reduction in tumor volume at 9 mg/kg, ip administered every 2 days for seven times measured on day 14 by bioluminescent imaging analysis; format: functional, organism-based
Procedure, shortened: (§1)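 Male BALB/c nu/nu mice, 4-6 weeks old, carrying subcutaneous A549-luciferase xenografts in the right back. Dosing started when tumors reached 100-200 mm³ (day 0), five per group. Peptide was given at 9 mg/kg i.p. in 200 µL every other day for 7 doses; PBS served as control. Bioluminescent imaging on day 14; tumor size and body weight tracked. Tumors fixed in paraformaldehyde, paraffin-sectioned, TUNEL-stained.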

[6] = tested on: A549; assay: Potency index, ratio of compound effect to R-lycosin-I effect for antitumor activity against human A549 cells expressing luciferase gene xenografted in Balb/c nu/nu mouse at 3 mg/kg administered intratumorally; format: functional
[7] = Toxicity in Balb/c nu/nu mouse xenografted with human A549 cells expressing luciferase gene assessed as effect on heart at 9 mg/kg, ip administered every 2 days for seven times measured on day 14 by H and E staining based assay; format: organism-based; conditions: in vivo, 48 h
Procedure, shortened: (§2)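 Male BALB/c nu/nu mice bearing subcutaneous A549-luciferase xenografts received 9 mg/kg peptide i.p. (200 µL) every other day for seven doses, with a PBS control group of five. Heart, liver and kidney were fixed in 10% paraformaldehyde, sectioned and stained with H&E for histology.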

[8] = Toxicity in Balb/c nu/nu mouse xenografted with human A549 cells expressing luciferase gene assessed as effect on liver at 9 mg/kg, ip administered every 2 days for seven times measured on day 14 by H and E staining based assay; format: organism-based; conditions: in vivo, 48 h; procedure, shortened: as §2
[9] = Toxicity in Balb/c nu/nu mouse xenografted with human A549 cells expressing luciferase gene assessed as effect on kidney at 9 mg/kg, ip administered every 2 days for seven times measured on day 14 by H and E staining based assay; format: organism-based; conditions: in vivo, 48 h; procedure, shortened: as §2
[10] = Stability of the compound in serum (unknown origin) measured up to 48 hrs; format: ADME, cell-free
[11] = tested on: A549; assay: Antitumor activity against human A549 cells expressing luciferase gene xenografted in Balb/c nu/nu mouse assessed as increase in apoptotic cells at 9 mg/kg, ip administered every 2 days for seven times measured on day 14 by TUNEL assay; format: functional, organism-based; procedure, shortened: as §1
[12] = biological target: T1, Solute carrier family 2, facilitated glucose transporter member 1 (Homo sapiens) (UniProt P11166); assay: Binding affinity to GLUT1 in human A549 cells assessed as cytotoxicity by measuring reduction in cell viability at 12.5 uM measured after 2 hrs in absence of GLUT1 inhibitor STF-31 by CCK8 assay; format: cell-based
T1 sequence (whole entry): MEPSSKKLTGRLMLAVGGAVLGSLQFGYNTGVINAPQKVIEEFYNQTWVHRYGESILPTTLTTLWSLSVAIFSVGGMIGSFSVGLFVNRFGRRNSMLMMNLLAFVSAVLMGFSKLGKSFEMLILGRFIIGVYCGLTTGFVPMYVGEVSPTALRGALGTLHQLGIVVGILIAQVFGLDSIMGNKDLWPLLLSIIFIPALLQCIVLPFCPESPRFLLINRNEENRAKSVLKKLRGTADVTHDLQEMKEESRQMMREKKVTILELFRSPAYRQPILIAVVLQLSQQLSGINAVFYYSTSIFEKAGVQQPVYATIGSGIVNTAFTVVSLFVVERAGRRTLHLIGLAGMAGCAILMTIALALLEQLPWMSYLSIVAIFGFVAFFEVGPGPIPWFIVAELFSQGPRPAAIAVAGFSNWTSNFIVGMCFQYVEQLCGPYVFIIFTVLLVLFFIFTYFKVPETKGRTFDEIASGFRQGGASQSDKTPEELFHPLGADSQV
Procedure, shortened: (§3)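 A549 cells at 2×10^3/well, grown overnight, then preincubated 4 h in F12K/10% FBS with or without STF-31 (1 µM final). […] Incubated a further 2 h at 37 °C; viability by CCK-8.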

[13] = biological target: T1, Solute carrier family 2, facilitated glucose transporter member 1 (Homo sapiens); assay: Binding affinity to GLUT1 in human A549 cells assessed as cytotoxicity by measuring reduction in cell viability at 12.5 uM measured after 2 hrs in presence of GLUT1 inhibitor STF-31 by CCK8 assay; format: cell-based; procedure, shortened: as §3
[14] = biological target: T1, Solute carrier family 2, facilitated glucose transporter member 1 (Homo sapiens); assay: Binding affinity to GLUT1 in human A549 cells assessed as cytotoxicity by measuring reduction in cell viability at 40 umol/L measured up to 24 hrs in presence of 10% serum by CCK8 assay; format: cell-based

| Compound | inhibition [1] | Activity [2] | pIC50 [3] | Drug uptake [4] | Activity [5] | Ratio [6] | Activity [7] | Activity [8] | Activity [9] | Stability [10] | Activity [11] | Activity [12] | Activity [13] | Activity [14] |
| --- | --- | --- | --- | --- | --- | --- | --- | --- | --- | --- | --- | --- | --- | --- |
| CC[C@H](C)[C@H](NC(=O)[C@H](Cc1ccccc1)NC(=O)[C@H](CCCNC(=N)N)NC(=O)[C@H](C)NC(=O)[C@@H](NC(=O)[C@H](CO)NC(=O)[C@H](CCCNC(=N)N)NC(=O)[C@H](CCSC)NC(=O)[C@H](C)NC(=O)[C@H](CCCNC(=N)N)NC(=O)[C@H](Cc1ccccc1)NC(=O)[C@H](Cc1c[nH]c2ccccc12)NC(=O)CNC(=O)[C@H](CCCNC(=N)N)NC(=O)CCCC(=O)NCCCO[C@@H]1O[C@H](CO)[C@@H](O)[C@H](O)[C@H]1O)[C@@H](C)CC)C(=O)N[C@@H](C)C(=O)N[C@@H](CCCNC(=N)N)C(=O)N[C@@H](CCC(=O)O)C(=O)N[C@@H](CCCNC(=N)N)C(=O)N[C@@H](CC(C)C)C(=O)N[C@@H](CCCNC(=N)N)C(=O)N[C@@H](CCC(=O)O)C(=O)N[C@@H](Cc1cnc[nH]1)C(=O)N[C@@H](CC(C)C)C(=O)O ({NH(CH2)3O(βDGlc)-Glutaryl}-RGWFRAMRSIARFIARERLREHL-OH) | Active | Non-Toxic | 4.87 | Not Active | Active | 1.6 | Non-Toxic | Non-Toxic | Non-Toxic | Stable | Active |  |  |  |
| CC[C@H](C)[C@H](NC(=O)[C@H](Cc1ccccc1)NC(=O)[C@H](CCCNC(=N)N)NC(=O)[C@H](C)NC(=O)[C@@H](NC(=O)[C@H](CO)NC(=O)[C@H](CCCNC(=N)N)NC(=O)[C@H](CCSC)NC(=O)[C@H](C)NC(=O)[C@H](CCCNC(=N)N)NC(=O)[C@H](Cc1ccccc1)NC(=O)[C@H](Cc1c[nH]c2ccccc12)NC(=O)CNC(=O)[C@@H](N)CCCNC(=N)N)[C@@H](C)CC)C(=O)N[C@@H](C)C(=O)N[C@@H](CCCNC(=N)N)C(=O)N[C@@H](CCC(=O)O)C(=O)N[C@@H](CCCNC(=N)N)C(=O)N[C@@H](CC(C)C)C(=O)N[C@@H](CCCNC(=N)N)C(=O)N[C@@H](CCC(=O)O)C(=O)N[C@@H](Cc1cnc[nH]1)C(=O)N[C@@H](CC(C)C)C(=O)O (H-RGWFRAMRSIARFIARERLREHL-OH) |  |  |  |  |  |  |  |  |  |  |  | Active | Active | inactive |

Source: ChEMBL document CHEMBL4334452, “Monosaccharide Analogues of Anticancer Peptide R-Lycosin-I: Role of Monosaccharide Conjugation in Complexation and the Potential of Lung Cancer Targeting and Therapy” (J Med Chem, 2019)
